Consider 3 molecules from ChEMBL document CHEMBL1909519, “L-Proline anchored multicomponent synthesis of novel pyrido[2,3-a]carbazoles; investigation of in vitro antimicrobial, antioxidant, cytotoxicity and structure activity relationship studies” (Eur J Med Chem, 2011).

For assay [1], the system named is HCT-15. In words: Ratio of cisplatin IC50 to compound IC50 for human HCT15 cells. The class given is functional.
In assay [2] the test system is Enterococcus faecalis. In words: Antibacterial activity against Enterococcus faecalis after 24 hrs by agar disk diffusion assay. The format is functional. An outline of the steps:
(§1)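 Agar well diffusion on nutrient agar against Gram-positive clinical isolates (PSG Hospital, Coimbatore). Compounds in DMSO tested at 0 (control), 25, 50, 75, 100; DMSO as solvent and negative control; ciprofloxacin ([…]) as positive control. Plates incubated 37 ± 2 °C, 24 h; zone of inhibition diameter read in mm.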
On the technique in general: A growth-free zone around the sample is the usual read-out of agar diffusion tests.

In assay [3] the test system is Escherichia coli. In words: Antibacterial activity against Escherichia coli after 24 hrs by agar disk diffusion assay. The format is functional. An outline of the steps: (§2)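 Gram-negative clinical isolates (PSG Hospital, Coimbatore) tested by agar well diffusion on nutrient agar. Compounds dissolved in DMSO at 0 (control), 25, 50, 75, 100; DMSO was the negative control and ciprofloxacin ([…]) the positive control. Incubation 37 ± 2 °C for 24 h, then inhibition zone diameter measured in mm.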

Assay [4] relates to Escherichia coli. The assay is described as follows: Antibacterial activity against Escherichia coli at 25 ug/ml after 24 hrs by agar disk diffusion assay. The note with it: read-out: DIZ. The format is functional. In a few lines:
as §2

For assay [5], the system named is A549. The assay is described as follows: Cytotoxicity against human A549 cells after 48 hrs by SRB assay. The class given is functional, cell-based. The note with it: A549, 48 h. In a few lines: (§3)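 Cells in RPMI-1640 with 10% heat-inactivated FBS, 1 mM NaHCO3, 2 mM L-glutamine, 37 °C, 5% CO2; seeded (B16F10 5 × 10⁴ cells/mL, others 1 × 10⁵ cells/mL), 24 h, then compounds in DMSO at 1.56–50 for 48 h, triplicate wells. TCA fixation, SRB staining 30 min, tris extraction, OD 520 nm; IC50 by linear regression, mean ± SD of three independent experiments; cisplatin positive control.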
In general terms: In SRB staining, fixed cells bind dye roughly in proportion to their protein.

Assay [6] has as its system Candida albicans. In words: Antifungal activity against Candida albicans after 48 hrs by agar disk diffusion assay. The format is functional. In a few lines: (§4)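 Fungal isolates (PSG Hospital, Coimbatore) grown on Sabouraud dextrose agar; agar well diffusion with compounds in DMSO at 0 (control), 25, 50, 75, 100. DMSO negative control, fluconazole ([…]) positive control. Plates held 28 ± 2 °C for 48 h; zone of inhibition diameter recorded in mm.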

The subject of assay [7] is Enterococcus faecalis. The assay is described as follows: Antibacterial activity against Enterococcus faecalis at 25 ug/ml after 24 hrs by agar disk diffusion assay. The class given is functional. The note with it: read-out: DIZ. An outline of the steps: as §1
In assay [8] the test system is A549. In words: Ratio of cisplatin IC50 to compound IC50 for human A549 cells. The class given is functional.
For another assay, the species on record is Homo sapiens. In words: Ratio of cisplatin IC50 to compound IC50 for human SK-MEL-12. The format is functional.
Assay [9] relates to Klebsiella pneumoniae. The assay is described as follows: Antibacterial activity against Klebsiella pneumoniae after 24 hrs by agar disk diffusion assay. The format is functional. An outline of the steps: as §2
In assay [10] the test system is Aspergillus niger. The assay is described as follows: Antifungal activity against Aspergillus niger at 25 ug/ml after 48 hrs by agar disk diffusion assay. The format is functional. The settings on record: read-out: DIZ. In a few lines: as §4
Assay [11] relates to HCT-15. In words: Cytotoxicity against human HCT15 cells after 48 hrs by SRB assay. The format is functional, cell-based. The note with it: HCT-15, 48 h. An outline of the steps: as §3
Assay [12] relates to Klebsiella pneumoniae. In words: Antibacterial activity against Klebsiella pneumoniae at 25 ug/ml after 24 hrs by agar disk diffusion assay. The class given is functional. The note with it: read-out: DIZ. An outline of the steps: as §2
In assay [13] the test system is Staphylococcus aureus. The assay is described as follows: Antibacterial activity against Staphylococcus aureus at 25 ug/ml after 24 hrs by agar disk diffusion assay. The class given is functional. The note with it: read-out: DIZ. An outline of the steps:
as §1

Assay [14] concerns Radical scavenging activity. In words: Antioxidant activity assessed as DPPH radical scavenging activity after 30 mins by micro plate reader. The class given is functional. An outline of the steps:
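DPPH assay: various compound concentrations brought to volume with ethanol, mixed with 0.1 mM ethanolic DPPH alongside vitamin C standard; shaken 30 min at 24 °C, absorbance read at 517 nm; concentration giving 50% decrease determined.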
(In general: DPPH is a stable violet radical that fades when it is reduced.)

Assay [15] is described as follows: Cytotoxicity against human SK-MEL-12 cells after 48 hrs by SRB assay. The format is functional, cell-based. In a few lines:
as §3

Assay [16] concerns B16-F10. The assay is described as follows: Ratio of cisplatin IC50 to compound IC50 for mouse B16F10. The class given is functional.
Assay [17] concerns B16-F10. In words: Cytotoxicity against mouse B16F10 cells after 48 hrs by SRB assay. The class given is functional, cell-based. The note with it: B16-F10, 48 h. In a few lines:
as §3

Assay [18] has as its system Candida albicans. In words: Antifungal activity against Candida albicans at 25 ug/ml after 48 hrs by agar disk diffusion assay. The class given is functional. The note with it: read-out: DIZ. In a few lines: as §4
Assay [19] relates to SK-OV-3. The assay is described as follows: Cytotoxicity against human SKOV3 cells after 48 hrs by SRB assay. The note with it: SK-OV-3, 48 h. The format is functional, cell-based. In a few lines:
as §3

Assay [20] relates to Aspergillus niger. In words: Antifungal activity against Aspergillus niger after 48 hrs by agar disk diffusion assay. The class given is functional. In a few lines: as §4
Assay [21] deals with Staphylococcus aureus. In words: Antibacterial activity against Staphylococcus aureus after 24 hrs by agar disk diffusion assay. The format is functional. An outline of the steps: as §1
Assay [22] concerns Candida albicans. In words: Antifungal activity against Candida albicans at 100 ug/ml after 48 hrs by agar disk diffusion assay. The class given is functional. The note with it: read-out: DIZ. An outline of the steps: as §4
Assay [23] deals with Aspergillus niger. The assay is described as follows: Antifungal activity against Aspergillus niger at 100 ug/ml after 48 hrs by agar disk diffusion assay. The format is functional. The settings on record: read-out: DIZ. An outline of the steps:
as §4

In assay [24] the test system is Escherichia coli. In words: Antibacterial activity against Escherichia coli at 100 ug/ml after 24 hrs by agar disk diffusion assay. The settings on record: read-out: DIZ. The format is functional. In a few lines:
as §2

The nature of assay [25]: Cytotoxicity against human SK-MEL-12 cells up to 50 ug/ml after 48 hrs by SRB assay. The class given is functional, cell-based. An outline of the steps:
as §3

The test system of assay [26] is SK-OV-3. The assay is described as follows: Cytotoxicity against human SKOV3 cells up to 50 ug/ml after 48 hrs by SRB assay. The class given is functional, cell-based. An outline of the steps:
as §3

Assay [27] deals with B16-F10. In words: Cytotoxicity against mouse B16F10 cells up to 50 ug/ml after 48 hrs by SRB assay. The format is functional, cell-based. In a few lines: as §3
Assay [28] has as its system HCT-15. In words: Cytotoxicity against human HCT15 cells up to 50 ug/ml after 48 hrs by SRB assay. The class given is functional, cell-based. In a few lines: as §3
Assay [29] relates to Staphylococcus aureus. The assay is described as follows: Antibacterial activity against Staphylococcus aureus at 100 ug/ml after 24 hrs by agar disk diffusion assay. The format is functional. The note with it: read-out: DIZ. In a few lines:
as §1

The subject of assay [30] is A549. The assay is described as follows: Cytotoxicity against human A549 cells up to 50 ug/ml after 48 hrs by SRB assay. The class given is functional, cell-based. An outline of the steps: as §3
Assay [31] deals with Enterococcus faecalis. In words: Antibacterial activity against Enterococcus faecalis at 100 ug/ml after 24 hrs by agar disk diffusion assay. The format is functional. The note with it: read-out: DIZ. An outline of the steps: as §1
The test system of assay [32] is Klebsiella pneumoniae. In words: Antibacterial activity against Klebsiella pneumoniae at 100 ug/ml after 24 hrs by agar disk diffusion assay. The format is functional. The settings on record: read-out: DIZ. An outline of the steps: as §2

≈ marks a conversion by molar mass, not a printed value.

The term MIC denotes the lowest concentration found to suppress growth. Higher therefore signals a less susceptible organism. As a reminder, the IC50 is the concentration that inhibits the measured activity by half. Regarding `Cc1ccc2[nH]c3c(c2c1)CCc1c-3nc(N)c(C#N)c1-c1cccs1`, the “Ratio IC50” value in the assay on HCT-15 [1] stood at 2.31; in the assay on A549 [8], 1.39; in the assay filed under Homo sapiens it was 2.25; with B16-F10 [16], 1.94. Further, the MIC with Enterococcus faecalis [2] came out at 25 µg/mL (≈ 70.1 µM); against Escherichia coli [3], 25 µg/mL (≈ 70.1 µM); against Candida albicans [6] it was 75 µg/mL (≈ 210 µM); with Klebsiella pneumoniae [9], 25 µg/mL (≈ 70.1 µM); against Aspergillus niger [20], 75 µg/mL (≈ 210 µM); with Staphylococcus aureus [21], 25 µg/mL (≈ 70.1 µM). The zone of inhibition at 25 µg/mL with Escherichia coli [4] came out at 27 mm; in the assay on Enterococcus faecalis [7], 29 mm; with Aspergillus niger [10], 15 mm; in the assay with Klebsiella pneumoniae [12], 28 mm; in the assay with Staphylococcus aureus [13] it was 26 mm; in the assay with Candida albicans [18], 17 mm. The IC50 in the assay with A549 [5] amounted to 4.04 µg/mL (≈ 11.3 µM); in the assay on HCT-15 [11], 3.45 µg/mL (≈ 9.68 µM); in assay [14] it was 227.37 µg/mL (≈ 638 µM); in [15], 4.61 µg/mL (≈ 12.9 µM); in the assay with B16-F10 [17], 2.85 µg/mL (≈ 8 µM); in the assay on SK-OV-3 [19], 10 µg/mL (≈ 28.1 µM).

In the case of `CCOC(=O)c1c(N)nc2c(c1-c1ccccc1)CCc1c-2[nH]c2ccc(C)cc12`, the MIC is 100 µg/mL (≈ 252 µM) against Enterococcus faecalis [2]; 100 µg/mL (≈ 252 µM) against Escherichia coli [3]; above 100 µg/mL against Candida albicans [6]; 100 µg/mL (≈ 252 µM) with Klebsiella pneumoniae [9]; above 100 µg/mL against Aspergillus niger [20]; 100 µg/mL (≈ 252 µM) with Staphylococcus aureus [21]. The zone of inhibition at 100 µg/mL is 2 mm in the assay on Candida albicans [22]; 4 mm with Aspergillus niger [23]; 13 mm in the assay on Escherichia coli [24]; 14 mm with Staphylococcus aureus [29]; 15 mm with Enterococcus faecalis [31]; 16 mm in the assay on Klebsiella pneumoniae [32]. Further, the IC50 result is “Not Active” in assay [25]; “Not Active” in the assay on SK-OV-3 [26]; “Not Active” with B16-F10 [27]; “Not Active” with HCT-15 [28]; 300.84 µg/mL (≈ 757 µM) in assay [14]; “Not Active” with A549 [30].

Take `Cc1ccc2[nH]c3c(c2c1)CCc1c-3nc(N)c(C#N)c1-c1ccccc1`: the MIC against Enterococcus faecalis [2] is 100 µg/mL (≈ 285 µM); in the assay with Escherichia coli [3], 100 µg/mL (≈ 285 µM); against Candida albicans [6], above 100 µg/mL; in the assay on Klebsiella pneumoniae [9], 100 µg/mL (≈ 285 µM); against Aspergillus niger [20], above 100 µg/mL; in the assay on Staphylococcus aureus [21], 100 µg/mL (≈ 285 µM). The zone of inhibition at 100 µg/mL with Candida albicans [22] came out at 3 mm; with Aspergillus niger [23] it was 4 mm; with Escherichia coli [24] it was 16 mm; with Staphylococcus aureus [29], 12 mm; with Enterococcus faecalis [31], 14 mm; with Klebsiella pneumoniae [32], 15 mm. Also, the IC50 in the assay with A549 [5] is 49.2 µg/mL (≈ 141 µM); in [25], “Not Active”; in the assay on SK-OV-3 [26] it was “Not Active”; with HCT-15 [11], 44.9 µg/mL (≈ 128 µM); in [14], 205.5 µg/mL (≈ 586 µM); with B16-F10 [17], 47.6 µg/mL (≈ 136 µM).
